Assay results from ChEMBL document CHEMBL1833953, “Design, synthesis, and evaluation of a novel dual FMS-like tyrosine kinase 3/stem cell factor receptor (FLT3/c-KIT) inhibitor for the treatment of acute myelogenous leukemia” (J Med Chem, 2011).

Experiments:
[1] = molecular target: Mast/stem cell growth factor receptor Kit (Homo sapiens, UniProt P10721); assay: Displacement of [33P]ATP from human recombinant c-KIT domain after 20 mins by scintillation counting
Procedure, shortened: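 Radiometric kinase assay run in 100 mM HEPES pH 7.5 with 10 mM MgCl2, 25 mM NaCl, 0.01% BSA, 1 mM DTT and 0.5 mg/mL polyE4Y. Enzyme was 5 nM c-KIT with 700 μM 33P-ATP; inhibitor was added from DMSO. The reaction was started with ATP/substrate, run 20 min, stopped with 20% TCA/4 mM ATP, filtered, washed with 5% TCA and counted by scintillation.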

[2] = molecular target: T1, Interleukin-1 receptor-associated kinase 4 (Homo sapiens, UniProt Q9NWZ3); assay: Inhibition of IRAK4 by spectrophotometry
T1 sequence (Q9NWZ3 whole entry): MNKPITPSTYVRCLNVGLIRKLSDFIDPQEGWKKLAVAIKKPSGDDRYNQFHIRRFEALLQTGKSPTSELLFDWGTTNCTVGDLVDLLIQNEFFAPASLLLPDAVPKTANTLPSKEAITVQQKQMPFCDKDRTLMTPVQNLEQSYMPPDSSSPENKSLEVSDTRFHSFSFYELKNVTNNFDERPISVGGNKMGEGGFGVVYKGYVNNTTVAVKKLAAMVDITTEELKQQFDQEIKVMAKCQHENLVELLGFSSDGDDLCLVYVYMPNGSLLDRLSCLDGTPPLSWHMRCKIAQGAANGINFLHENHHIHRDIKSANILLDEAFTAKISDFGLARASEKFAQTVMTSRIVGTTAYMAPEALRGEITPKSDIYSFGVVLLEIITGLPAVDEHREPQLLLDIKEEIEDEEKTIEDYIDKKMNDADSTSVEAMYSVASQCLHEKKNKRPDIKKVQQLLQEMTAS

Aurora kinase A = molecular target: T2, Aurora kinase A (Homo sapiens, UniProt O14965); assay: Inhibition of Aurora A by spectrophotometry
T2 sequence (O14965 whole entry): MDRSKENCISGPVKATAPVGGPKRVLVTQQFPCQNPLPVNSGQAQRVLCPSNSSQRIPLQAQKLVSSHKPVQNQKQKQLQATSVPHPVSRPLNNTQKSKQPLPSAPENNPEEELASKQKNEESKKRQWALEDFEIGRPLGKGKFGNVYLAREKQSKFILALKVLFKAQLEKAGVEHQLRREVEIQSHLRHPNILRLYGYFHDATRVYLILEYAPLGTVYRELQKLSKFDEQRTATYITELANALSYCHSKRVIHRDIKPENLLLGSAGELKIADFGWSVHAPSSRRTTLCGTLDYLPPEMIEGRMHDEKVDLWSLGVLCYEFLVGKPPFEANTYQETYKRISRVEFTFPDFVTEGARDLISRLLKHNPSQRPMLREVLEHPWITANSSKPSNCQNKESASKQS

[3] = molecular target: Tyrosine-protein kinase JAK2 (Homo sapiens, UniProt O60674); assay: Inhibition of JAK2 by spectrophotometry
[4] = molecular target: T3, Receptor-type tyrosine-protein kinase FLT3 (Homo sapiens, UniProt P36888); assay: Displacement of [33P]ATP from human recombinant FLT3 domain after 20 mins by scintillation counting
T3 sequence (P36888 whole entry): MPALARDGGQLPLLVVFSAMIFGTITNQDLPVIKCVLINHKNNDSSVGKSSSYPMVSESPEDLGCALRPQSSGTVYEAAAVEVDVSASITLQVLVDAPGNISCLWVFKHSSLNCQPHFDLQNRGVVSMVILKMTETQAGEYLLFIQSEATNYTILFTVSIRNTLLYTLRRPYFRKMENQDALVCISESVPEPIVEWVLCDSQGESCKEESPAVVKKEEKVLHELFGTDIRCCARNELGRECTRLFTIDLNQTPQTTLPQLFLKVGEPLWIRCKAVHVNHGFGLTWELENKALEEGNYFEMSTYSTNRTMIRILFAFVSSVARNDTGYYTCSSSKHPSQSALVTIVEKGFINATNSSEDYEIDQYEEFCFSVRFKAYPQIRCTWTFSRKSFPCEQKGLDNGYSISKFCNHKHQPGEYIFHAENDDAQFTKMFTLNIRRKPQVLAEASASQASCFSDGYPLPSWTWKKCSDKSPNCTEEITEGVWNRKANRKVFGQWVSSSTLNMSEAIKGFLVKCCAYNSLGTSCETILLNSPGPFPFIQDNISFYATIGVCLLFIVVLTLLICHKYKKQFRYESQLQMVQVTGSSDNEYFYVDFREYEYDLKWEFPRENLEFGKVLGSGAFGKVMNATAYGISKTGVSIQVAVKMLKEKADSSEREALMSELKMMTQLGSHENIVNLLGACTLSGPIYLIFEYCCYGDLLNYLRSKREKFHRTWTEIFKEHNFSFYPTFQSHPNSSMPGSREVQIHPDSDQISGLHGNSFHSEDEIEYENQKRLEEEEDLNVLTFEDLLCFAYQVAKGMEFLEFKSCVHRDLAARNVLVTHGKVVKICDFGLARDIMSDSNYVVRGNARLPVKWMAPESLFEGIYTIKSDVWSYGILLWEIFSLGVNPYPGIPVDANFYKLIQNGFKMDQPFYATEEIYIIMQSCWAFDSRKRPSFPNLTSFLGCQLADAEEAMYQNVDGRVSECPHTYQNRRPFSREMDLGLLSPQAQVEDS

[5] = Clearance in iv dosed rat; assay type: ADME, organism-based; conditions: in vivo
[6] = Half life in iv dosed rat; assay type: ADME, organism-based; conditions: in vivo
MV4-11 = assay: Cytotoxicity against human MV411 cells

Mast/stem cell growth factor receptor Kit, sequence (P10721 whole entry, the tested form may be a part): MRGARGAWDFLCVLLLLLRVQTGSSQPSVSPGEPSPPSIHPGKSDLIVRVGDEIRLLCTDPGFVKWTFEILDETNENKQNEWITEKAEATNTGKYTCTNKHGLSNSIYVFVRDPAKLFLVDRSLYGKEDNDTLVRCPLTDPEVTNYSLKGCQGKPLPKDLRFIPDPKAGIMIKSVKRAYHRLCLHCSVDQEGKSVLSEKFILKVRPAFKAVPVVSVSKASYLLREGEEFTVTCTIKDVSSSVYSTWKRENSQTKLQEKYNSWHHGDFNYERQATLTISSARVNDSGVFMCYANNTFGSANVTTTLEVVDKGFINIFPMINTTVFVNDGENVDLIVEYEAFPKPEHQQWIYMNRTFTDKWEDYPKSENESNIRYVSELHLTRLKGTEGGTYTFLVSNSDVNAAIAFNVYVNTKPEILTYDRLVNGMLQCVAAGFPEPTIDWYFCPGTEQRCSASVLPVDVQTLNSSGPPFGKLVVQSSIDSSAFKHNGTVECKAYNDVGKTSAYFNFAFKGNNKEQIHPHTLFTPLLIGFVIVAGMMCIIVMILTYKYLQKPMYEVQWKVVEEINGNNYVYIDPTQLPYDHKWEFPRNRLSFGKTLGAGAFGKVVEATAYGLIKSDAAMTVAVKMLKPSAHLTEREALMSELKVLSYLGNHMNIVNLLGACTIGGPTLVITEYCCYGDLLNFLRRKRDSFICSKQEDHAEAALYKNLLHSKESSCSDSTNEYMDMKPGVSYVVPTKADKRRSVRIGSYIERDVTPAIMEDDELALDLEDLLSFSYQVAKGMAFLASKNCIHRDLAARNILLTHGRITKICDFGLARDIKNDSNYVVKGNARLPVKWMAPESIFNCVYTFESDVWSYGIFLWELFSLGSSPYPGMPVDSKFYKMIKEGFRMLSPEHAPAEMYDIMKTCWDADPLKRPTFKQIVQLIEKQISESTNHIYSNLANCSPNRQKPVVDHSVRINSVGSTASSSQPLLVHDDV
Tyrosine-protein kinase JAK2, sequence (O60674 whole entry, the tested form may be a part): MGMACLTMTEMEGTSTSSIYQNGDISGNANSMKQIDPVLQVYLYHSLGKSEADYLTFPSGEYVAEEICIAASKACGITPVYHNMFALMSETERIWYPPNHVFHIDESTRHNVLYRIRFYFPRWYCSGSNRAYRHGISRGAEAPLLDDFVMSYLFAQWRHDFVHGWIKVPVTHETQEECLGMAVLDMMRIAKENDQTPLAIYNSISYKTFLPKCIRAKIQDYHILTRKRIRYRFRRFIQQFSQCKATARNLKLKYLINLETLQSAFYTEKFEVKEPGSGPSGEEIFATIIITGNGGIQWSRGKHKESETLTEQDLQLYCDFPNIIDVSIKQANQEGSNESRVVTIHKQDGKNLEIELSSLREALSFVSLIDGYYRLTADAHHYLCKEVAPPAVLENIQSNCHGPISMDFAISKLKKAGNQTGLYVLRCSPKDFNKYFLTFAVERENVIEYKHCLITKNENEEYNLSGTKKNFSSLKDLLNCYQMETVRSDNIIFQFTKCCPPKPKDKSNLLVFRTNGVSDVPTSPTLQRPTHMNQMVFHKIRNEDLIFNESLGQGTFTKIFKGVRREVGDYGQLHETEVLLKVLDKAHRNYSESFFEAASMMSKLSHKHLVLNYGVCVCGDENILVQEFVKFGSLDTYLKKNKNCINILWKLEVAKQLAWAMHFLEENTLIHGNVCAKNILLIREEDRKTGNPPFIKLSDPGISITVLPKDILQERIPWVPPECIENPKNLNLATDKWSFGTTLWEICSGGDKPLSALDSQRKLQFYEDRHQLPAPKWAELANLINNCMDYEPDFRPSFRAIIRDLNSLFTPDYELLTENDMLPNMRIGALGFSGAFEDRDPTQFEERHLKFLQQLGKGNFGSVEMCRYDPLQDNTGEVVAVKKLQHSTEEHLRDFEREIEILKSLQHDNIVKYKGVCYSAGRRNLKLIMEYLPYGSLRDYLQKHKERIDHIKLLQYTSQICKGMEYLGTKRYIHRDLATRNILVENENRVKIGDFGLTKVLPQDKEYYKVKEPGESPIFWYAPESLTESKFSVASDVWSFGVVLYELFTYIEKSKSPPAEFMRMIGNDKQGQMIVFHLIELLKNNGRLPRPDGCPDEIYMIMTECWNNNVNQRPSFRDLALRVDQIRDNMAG

Structure (SMILES)	Ki [1] [nM]	Ki [2] [nM]	Ki (Aurora kinase A) [nM]	Ki [3] [nM]	Ki [4] [nM]	clearance [5] [mL/min/kg]	half-life [6] [h]	IC50 (MV4-11) [nM]
COc1ccc(N2CCOCC2)cc1Nc1nc(N)n(-c2ccccn2)n1	60	160	> 4000	> 4000	6	–	–	–
N#Cc1ccc(-n2nc(Nc3ccccc3Cl)nc2N)nc1	–	36	> 2500	> 4000	15	–	–	–
CN1CCC(c2cccc(Nc3nc(N)n(-c4ccccn4)n3)c2)CC1	< 50	–	–	–	< 1	174	2.48	< 1
Nc1nc(Nc2ccc(C(O)CCCN3CCOCC3)cc2)nn1-c1ccccn1 (stereo not given)	< 50	–	–	–	–	17.7	1.03	1
Nc1nc(Nc2ccc(OCCCN3CCOCC3)cc2)nn1-c1ccccn1	< 50	–	–	–	–	67.2	0.93	–
COc1ccc(Nc2nc(N)n(-c3ccccn3)n2)cc1OC	9	43	103	67	2.8	–	–	–
CN1CCN(c2ccc(Nc3nc(N)n(-c4ccccn4)n3)cc2)CC1	–	–	–	–	–	84.4	2.54	2
Nc1nc(Nc2ccc(C(=O)N3CCOCC3)cc2)nn1-c1ccccn1	21	–	–	–	–	4.4	2.22	2
COc1ccccc1Nc1nc(N)n(-c2ccccn2)n1	12	420	> 7000	> 4000	15	–	–	–
Nc1nc(Nc2ccc(N3CCOCC3)cc2)nn1-c1ccccn1	–	–	–	–	–	31.1	2.84	2
CC(=O)Nc1cccc(Nc2nc(N)n(-c3ccccn3)n2)c1	180	–	–	–	–	44.6	2.81	15
